This is a sample that favours compounds with a hit; in the whole collection about 1.1% have one here.
CAL PDZ FP-1: human CAL PDZ-peptide interaction inhibition. Q9HD26. purified CAL PDZ, TMR-peptide fluorescence polarization, 1 h. inhibition, % at 20 µM. 0.02% of 330,000 active. AID 504414;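 active = highest replicate inhibition of at least 40%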;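 note: plate controls were DMSO neutral control wells for no effect and unlabeled competitor peptide control wells for full effect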
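Material – purified CerCALP PDZ construct · Detection – FP readout, S and P plane fluorescence · Measure – percent inhibition from loss of millipolarization · Controls – unlabelled peptide for full inhibition, DMSO wells as neutral · Probe or stimulus – TMR-labelled reporter peptide T*-PRC34 bound in PDZ groove · Times – 1 h at RT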
PglD inh: inhibitors of Campylobacter jejuni PglD acetyltransferase; purified PglD enzyme, DTNB colorimetric CoA detection; inhibition, % at 12.5 µM; 0.098% of 360,000 active; in the data active = inhibition above about 16%, passing the limit was not always enough
Cneo AK release: causes C. neoformans cell lysis; 0.2% of 360,000 active; AID 651654; lysis activity, % at 15 µM; adenylate kinase release luminescence, 4 h; normalised: neutral wells 0, clomiphene wells 100;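 active = mean lysis activity across replicates of at least 80%, whatever share of replicates individually reach that level; inactive = mean lysis activity below 80%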
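Test system: log-phase Cryptococcus neoformans yeast cells; Quantity: yeast cell density of 5 × 10^6 cells/mL; Buffer or medium: YPD; Doses: single compound concentration per well; Timing: 4 h at 37 °C static, read 1 h later; Measured by: AK luminescence; Read-out basis: lysis from increased AK signal; Control set: Clomiphene as positive control.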
miR122 inh: blocks miR-122 activity in Huh7 sensor cells | Huh7 miR-122 Renilla luciferase sensor, 48 h; neutral wells = 0, positive control = 100 | activation (reporter increase), % at 12.5 µM | 0.3% of 340,000 active | AID 602342;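 active = mean replicate activation score at least 90 and every replicate individually at or above 90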;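 note: higher luciferase means less miR-122 activity so hits act as miR-122 inhibitors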
CAL PDZ FP-2: blocks peptide binding to the human CAL PDZ domain. 0.92% of 300,000 active. inhibition, % at 24.9 µM. Q9HD26. purified CAL PDZ, TMR-peptide fluorescence polarization, 1 h. AID 602252;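 active = mean inhibition of at least 30% with at least half of replicates also reaching 30%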;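 note: 0% = DMSO neutral control and 100% = excess unlabeled competitor peptide PRC23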
Active calls of the source: *; x = no result given; + = active, no number; [ ] = remark or other dose.

SMILES	CAL PDZ FP-1	PglD inh	Cneo AK release	miR122 inh	CAL PDZ FP-2
O=C(COC(=O)c1ccco1)Nc1nc2c(F)c(F)c(F)cc2s1	-3	-1	1	x	-3
CCN(CC)c1ccc(N)cc1S(=O)(=O)Nc1ccc(OC)cc1	0	2	-1	107*	-4
Oc1ccc(/C=C/c2ccc3ccccc3n2)cc1	0	-11	-8	-6	69*
Cc1ccc(C)c(S(=O)(=O)Nc2cc3c4c(c2)CC(=O)N4CCC3)c1	-3	-4	-1	163*	-2
O=C([C@H]1[C@H](CO)[C@H]2Cn3c(ccc(-c4cccnc4)c3=O)[C@H]2N1CCC(F)(F)F)N1CCOCC1	x	0	1	x	x
CCOc1ccc(N2CC(C(=O)Nc3cccc(S(=O)(=O)NC4=NCCC4)c3)CC2=O)cc1 (stereo unspecified)	-5	x	x	-3	45*
CC(C)CNC(=O)CC1Nc2ccccc2NC1=O (stereo unspecified)	x	3	2	x	95*
COc1ccccc1-c1sc2ccccc2c1-c1ccc(OCCN2CCCCC2)cc1	0	2	23	4	-3
C[C@H](CO)N1C[C@H](C)[C@@H](CN(C)C(=O)CCCN(C)C)OCCCC[C@H](C)Oc2ccc(NC(=O)c3ccncc3)cc2C1=O	x	3	1	5[16.7 µM]	x
Cc1ccccc1N(C(=O)c1csnn1)C(C(=O)NC1CCCC1)c1ccncc1 (stereo unspecified)	-2	0	-1	x	33*
COCC(C)N1CCC(Oc2cccc(C(=O)NCCc3ccccc3)c2)CC1 (stereo unspecified)	0	-4	0	x	49*
COC(=O)C(NC(=O)c1ccco1)(Nc1nc(C2CC2)cs1)C(F)(F)F (stereo unspecified)	-2	4	4	1	37*
CCOC(=O)C1(CCCc2ccccc2)CCN(Cc2nccn2CC)CC1	-2	x	x	x	0
COc1ccccc1C(=O)NCCC(=O)NCC1CCCCC1	5	-3	0	-4	79*
O=C(Nc1cccc(Br)c1)c1cc(=O)c2ccccc2o1	-1	-3	3	-3	6
C[C@@H]1CCCCO[C@H](CN(C)S(=O)(=O)c2cn(C)cn2)[C@H](C)CN([C@H](C)CO)C(=O)c2cc(NC(=O)CCCN(C)C)ccc2O1	x	-5	-5	1[16.7 µM]	x
COCCNC(=O)/C(C#N)=C/c1c(N2CCN(c3ccccc3)CC2)nc2ccccn2c1=O	2	-6	-2	x	57*
C[C@@H]1CN([C@@H](C)CO)C(=O)Cc2cc(NS(=O)(=O)c3ccc(Cl)cc3)ccc2O[C@H]1CN(C)Cc1ccc(C(=O)Nc2ccccc2N)cc1	x	11	-2	21[16.7 µM]	x
CCOC(=O)C1=C(C)NC(C)=C(C(=O)OCC)C1c1ccco1	0	-141	1	0	x
O=C(CN1C(=O)COc2ccc(Cl)cc21)NCC1CCCO1 (stereo unspecified)	-3	-1	-8	-3	35*
CC(C)NC(=O)Nc1ccc2c(c1)CC(=O)N([C@H](C)CO)C[C@H](C)[C@H](CN(C)S(=O)(=O)c1ccc(Cl)cc1)O2	x	0	89*	4[16.7 µM]	x
CN1c2ccc(-c3cccc(F)c3)cc2[C@H]2[C@H](CCN2C(=O)Cc2ccccc2)[C@@H]1CO	x	0	-8	-14[16.7 µM]	x
Cc1noc(C)c1NC(=O)Nc1ccc2c(c1)C(=O)N([C@H](C)CO)C[C@H](C)[C@H](CN(C)CC1CCCCC1)O2	x	-2	93*	-2[16.7 µM]	x
O=[N+]([O-])c1cc(-c2cnc3ccccc3n2)ccc1Oc1ccc(Cl)cc1	-1	x	x	x	+
C[C@H]1CN([C@@H](C)CO)S(=O)(=O)c2ccc(C#Cc3ccccn3)cc2O[C@@H]1CN(C)Cc1ccccc1	x	1	107*	8[16.7 µM]	x
SMILES	CAL PDZ FP-1	PglD inh	Cneo AK release	miR122 inh	CAL PDZ FP-2
CC(C)NC(=O)N(C)C[C@@H]1OCCCC[C@H](C)Oc2ccc(NC(=O)Cc3ccccc3)cc2C(=O)N([C@H](C)CO)C[C@H]1C	x	-2	101*	-7[16.7 µM]	x
Cc1ccccc1NC(=S)NC(=O)CCc1ccccc1	-2	-3	103*	-4	x
COc1cccc(C(=O)NC2CCNCC2)c1	-1	-2	3	4	-1
Cc1ccc2nsnc2c1S(=O)(=O)N1CCN(Cc2ccc3c(c2)OCO3)CC1	-3	-1	-4	3	-4
O=S(=O)(c1ccccc1F)N1CCCCN2[C@@H](CO)[C@@H](c3ccc(-c4cccnc4)cc3)[C@@H]2C1	x	-6	1	-3[16.7 µM]	x
O=C(CSc1nccc(-c2cccs2)n1)Nc1ccc(Cl)cc1	-3	x	x	1	x
CC(C)CNS(=O)(=O)c1cc2c3c(c1)CCC(=O)N3CCC2	-2	-3	0	93*	6
CCNS(=O)(=O)c1ccc(NC(=O)Nc2ccc3c(c2)OCO3)cc1	-1	2	-19	x	-1
CC(C)C#Cc1cnc2c(c1)C(=O)N([C@H](C)CO)C[C@@H](C)[C@H](CN(C)C(=O)Nc1cccc(F)c1)O2	x	4	-1	0[16.7 µM]	x
Oc1ccc(C=NNC(=S)Nc2ccc(F)cc2)c(O)c1	0	-1	-24	9	32*
CC(C)NC(=O)Nc1ccc2c(c1)C(=O)N([C@@H](C)CO)C[C@@H](C)[C@@H](CN(C)S(=O)(=O)c1ccc(Cl)cc1)OCCCC[C@@H](C)O2	x	-1	102*	1[16.7 µM]	x
COc1ccc(S(=O)(=O)NCc2ccccc2)cc1Br	0	-4	1	192*	0
Cc1ccc(/C=N/NC(=O)c2cc(-c3ccc(C)o3)[nH]n2)cc1	-3	1	1	11	8
C[C@@H]1CCCCO[C@@H](CN(C)Cc2ccccc2)[C@H](C)CN([C@H](C)CO)C(=O)c2cc(NC(=O)C3CCCCC3)ccc2O1	x	3	-2	6[16.7 µM]	x
C[C@@H]1CCCCO[C@H](CN(C)Cc2ccncc2)[C@@H](C)CN([C@@H](C)CO)C(=O)c2cc(NC(=O)Nc3ccccc3)ccc2O1	x	4	81*	26[16.7 µM]	x
CCOC(=O)c1c(NC(=O)CN2CCC(C)CC2)sc(C)c1C	11	-1	3	2	45*
C[C@@H]1CN([C@H](C)CO)S(=O)(=O)c2ccc(-c3ccccc3)cc2O[C@H]1CN(C)Cc1cncnc1	x	1	-1	22[16.7 µM]	x
CCCNC(=O)C[C@@H]1C[C@H]2c3cc(NC(=O)C4CCOCC4)ccc3O[C@H]2[C@@H](CO)O1	x	-2	2	3[16.7 µM]	x
C[C@H]1CN([C@@H](C)CO)C(=O)Cc2cc(NC(=O)C3CC3)ccc2O[C@@H]1CN(C)C(=O)Nc1ccccc1	x	6	1	-1[16.7 µM]	x
O=S(=O)(NCCc1ccc(F)cc1)c1cc(C(F)(F)F)ccc1Br	0	-4	0	127*	-4
